Test results as given in ChEMBL document CHEMBL1158358, “Synthesis, antimicrobial and cytotoxic activities of some 5-arylidene-4-thioxo-thiazolidine-2-ones” (Eur J Med Chem, 2009).
≈ marks a conversion by molar mass, not a printed value.

Legend:
Type in all cases: functional
Staphylococcus aureus [1] = assay: Antimicrobial activity against multidrug-resistant Staphylococcus aureus H.C. 21141 isolate after 20 hrs by twofold serial dilution technique; conditions: H.C. 21141, 20 h
Method in brief: (§1)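 Twofold serial dilution MIC in agar plates against Gram-positive strains and multidrug-resistant clinical isolates. Inoculum applied was 10⁵ CFU/plate. Plates with culture medium plus DMSO served as negative control. MIC was read after incubation at 35 °C for 20 h.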

NCI-H292 [2] = assay: Cytotoxicity against human NCI-H292 cells at 1.25 ug/mL after 72 hrs by MTT assay; conditions: NCI-H292, 72 h, read-out: GI
Method in brief: (§2)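 MTT antiproliferative assay. Cells were diluted to 10⁵ cells/mL in 96-well plates and preincubated for 24 h at 37 °C in humid 5% CO₂. Compounds or vincristine (reference) were then added. Formazan was dissolved and OD read at 540 nm, compared with medium-only control cells. Run in triplicate.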

Staphylococcus aureus [3] = assay: Antimicrobial activity against Staphylococcus aureus UFPEDA 01 after 20 hrs by twofold serial dilution technique; conditions: UFPEDA 01, 20 h; method in brief: as §1
Escherichia coli = assay: Antimicrobial activity against Escherichia coli UFPEDA 224 at 300 ug/disk after 24 hrs by disk diffusion method; conditions: UFPEDA 224, 24 h, read-out: IZ
Method in brief: (§3)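 Preliminary screen by disk diffusion. Paper disks (6 mm) holding 300 µg of compound were placed on agar plates inoculated with a standardized microbial suspension. DMSO-only disks served as negative controls. A mean inhibition zone below 7 mm was scored as no sensitivity. Values are means, n = 3.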

Staphylococcus aureus [4] = assay: Antimicrobial activity against multidrug-resistant Staphylococcus aureus H.C. 20981 isolate after 20 hrs by twofold serial dilution technique; conditions: H.C. 20981, 20 h; method in brief: as §1
Staphylococcus aureus [5] = assay: Antimicrobial activity against multidrug-resistant Staphylococcus aureus H.C. 20489 isolate after 20 hrs by twofold serial dilution technique; conditions: H.C. 20489, 20 h; method in brief: as §1
Staphylococcus aureus [6] = assay: Antimicrobial activity against multidrug-resistant Staphylococcus aureus H.C. 20905 isolate after 20 hrs by twofold serial dilution technique; conditions: H.C. 20905, 20 h; method in brief: as §1
Candida albicans [7] = assay: Antimicrobial activity against Candida albicans UFPEDA 1007 after 48 hrs by twofold serial dilution technique; conditions: UFPEDA 1007, 48 h
Method in brief: (§4)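 MIC was determined by twofold serial dilution. Bacteria were tested in plates at 10⁵ CFU/plate and read after 20 h. C. albicans was tested in tubes at 10³ CFU/tube and read after 48 h. All incubations were at 35 °C. Medium plus DMSO served as the negative control.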

NCI-H292 [8] = assay: Cytotoxicity against human NCI-H292 cells at 10 ug/mL after 72 hrs by MTT assay; conditions: NCI-H292, 72 h, read-out: GI; method in brief: as §2
Serratia marcescens = assay: Antimicrobial activity against Serratia marcescens UFPEDA 398 at 300 ug/disk after 24 hrs by disk diffusion method; conditions: UFPEDA 398, 24 h, read-out: IZ; method in brief: as §3
HEp-2 [9] = assay: Cytotoxicity against human Hep2 cells at 5 ug/mL after 72 hrs by MTT assay; conditions: HEp-2, 72 h, read-out: GI; method in brief: as §2
Staphylococcus aureus [10] = assay: Antimicrobial activity against multidrug-resistant Staphylococcus aureus H.C. 21036 isolate after 20 hrs by twofold serial dilution technique; conditions: H.C. 21036, 20 h; method in brief: as §1
Staphylococcus aureus [11] = assay: Antimicrobial activity against Staphylococcus aureus UFPEDA 01 at 300 ug/disk after 24 hrs by disk diffusion method; conditions: UFPEDA 01, 24 h, read-out: IZ; method in brief: as §3
HEp-2 [12] = assay: Cytotoxicity against human Hep2 cells at 1.25 ug/mL after 72 hrs by MTT assay; conditions: HEp-2, 72 h, read-out: GI; method in brief: as §2
Enterococcus faecalis [13] = assay: Antimicrobial activity against Enterococcus faecalis UFPEDA 138 after 20 hrs by twofold serial dilution technique; conditions: UFPEDA 138, 20 h; method in brief: as §4
Enterococcus faecalis [14] = assay: Antimicrobial activity against multidrug-resistant Enterococcus faecalis H.C. 24962 isolate after 20 hrs by twofold serial dilution technique; conditions: H.C. 24962, 20 h; method in brief: as §1
Staphylococcus [15] = assay: Antimicrobial activity against coagulase-negative Staphylococcus H.A.M. 338 isolate after 20 hrs by twofold serial dilution technique; conditions: H.A.M. 338, 20 h; method in brief: as §4
HEp-2 [16] = assay: Cytotoxicity against human Hep2 cells at 2.5 ug/mL after 72 hrs by MTT assay; conditions: HEp-2, 72 h, read-out: GI; method in brief: as §2
Enterococcus faecalis [17] = assay: Antimicrobial activity against Enterococcus faecalis UFPEDA 138 at 300 ug/disk after 24 hrs by disk diffusion method; conditions: UFPEDA 138, 24 h, read-out: IZ; method in brief: as §3
Enterococcus faecalis [18] = assay: Antimicrobial activity against multidrug-resistant Enterococcus faecalis H.C. 21944 isolate after 20 hrs by twofold serial dilution technique; conditions: H.C. 21944, 20 h; method in brief: as §1
Bacillus subtilis [19] = assay: Antimicrobial activity against Bacillus subtilis UFPEDA 16 after 20 hrs by twofold serial dilution technique; conditions: UFPEDA 16, 20 h; method in brief: as §4
[20] = test system: Mycolicibacterium smegmatis; assay: Antimicrobial activity against Mycobacterium smegmatis UFPEDA 71 at 300 ug/disk after 24 hrs by disk diffusion method; conditions: UFPEDA 71, 24 h, read-out: IZ; method in brief: as §3
Staphylococcus aureus [21] = assay: Antimicrobial activity against multidrug-resistant Staphylococcus aureus H.C. 20794 isolate after 20 hrs by twofold serial dilution technique; conditions: H.C. 20794, 20 h; method in brief: as §1
Enterococcus faecalis [22] = assay: Antimicrobial activity against multidrug-resistant Enterococcus faecalis H.C. 24708 isolate after 20 hrs by twofold serial dilution technique; conditions: H.C. 24708, 20 h; method in brief: as §1
NCI-H292 [23] = assay: Cytotoxicity against human NCI-H292 cells at 5 ug/mL after 72 hrs by MTT assay; conditions: NCI-H292, 72 h, read-out: GI; method in brief: as §2
[24] = test system: Mycolicibacterium smegmatis; assay: Antimicrobial activity against Mycobacterium smegmatis UFPEDA 71 after 20 hrs by twofold serial dilution technique; conditions: UFPEDA 71, 20 h; method in brief: as §4
Micrococcus luteus [25] = assay: Antimicrobial activity against Micrococcus luteus UFPEDA 06 at 300 ug/disk after 24 hrs by disk diffusion method; conditions: UFPEDA 06, 24 h, read-out: IZ; method in brief: as §3
NCI-H292 [26] = assay: Cytotoxicity against human NCI-H292 cells at 2.5 ug/mL after 72 hrs by MTT assay; conditions: NCI-H292, 72 h, read-out: GI; method in brief: as §2
Micrococcus luteus [27] = assay: Antimicrobial activity against Micrococcus luteus UFPEDA 06 after 20 hrs by twofold serial dilution technique; conditions: UFPEDA 06, 20 h; method in brief: as §4
Bacillus subtilis [28] = assay: Antimicrobial activity against Bacillus subtilis UFPEDA 16 at 300 ug/disk after 24 hrs by disk diffusion method; conditions: UFPEDA 16, 24 h, read-out: IZ; method in brief: as §3
Pseudomonas aeruginosa = assay: Antimicrobial activity against Pseudomonas aeruginosa UFPEDA 39 at 300 ug/disk after 24 hrs by disk diffusion method; conditions: UFPEDA 39, 24 h, read-out: IZ; method in brief: as §3
Candida albicans [29] = assay: Antimicrobial activity against Candida albicans UFPEDA 1007 at 300 ug/disk after 48 hrs by disk diffusion method; conditions: UFPEDA 1007, 48 h, read-out: IZ; method in brief: as §3
HEp-2 [30] = assay: Cytotoxicity against human Hep2 cells at 10 ug/mL after 72 hrs by MTT assay; conditions: HEp-2, 72 h, read-out: GI; method in brief: as §2
Staphylococcus [31] = assay: Antimicrobial activity against coagulase-negative Staphylococcus H.A.M. 278 isolate after 20 hrs by twofold serial dilution technique; conditions: H.A.M. 278, 20 h; method in brief: as §4
Enterococcus faecalis [32] = assay: Antimicrobial activity against multidrug-resistant Enterococcus faecalis H.C. 21752 isolate after 20 hrs by twofold serial dilution technique; conditions: H.C. 21752, 20 h; method in brief: as §1

SMILES: O=C1NC(=S)/C(=C/c2c(Cl)cccc2Cl)S1
- MIC (Staphylococcus aureus [1]): 8 µg/mL (≈ 27.6 µM)
- inhibition of growth at 1.25 µg/mL (NCI-H292 [2]): 4.36%
- MIC (Staphylococcus aureus [3]): 4 µg/mL (≈ 13.8 µM)
- zone of inhibition at 300 µg/disc (Escherichia coli): < 7 mm
- MIC (Staphylococcus aureus [4]): 8 µg/mL (≈ 27.6 µM)
- MIC (Staphylococcus aureus [5]): 4 µg/mL (≈ 13.8 µM)
- MIC (Staphylococcus aureus [6]): 4 µg/mL (≈ 13.8 µM)
- MIC (Candida albicans [7]): 32 µg/mL (≈ 110 µM)
- inhibition of growth at 10 µg/mL (NCI-H292 [8]): 32.8%
- zone of inhibition at 300 µg/disc (Serratia marcescens): < 7 mm
- inhibition of growth at 5 µg/mL (HEp-2 [9]): -2.39%
- MIC (Staphylococcus aureus [10]): 8 µg/mL (≈ 27.6 µM)
- zone of inhibition at 300 µg/disc (Staphylococcus aureus [11]): 20 mm
- inhibition of growth at 1.25 µg/mL (HEp-2 [12]): -9.16%
- MIC (Enterococcus faecalis [13]): 16 µg/mL (≈ 55.1 µM)
- MIC (Enterococcus faecalis [14]): 16 µg/mL (≈ 55.1 µM)
- MIC (Staphylococcus [15]): 4 µg/mL (≈ 13.8 µM)
- inhibition of growth at 2.5 µg/mL (HEp-2 [16]): -4.24%
- zone of inhibition at 300 µg/disc (Enterococcus faecalis [17]): < 7 mm
- MIC (Enterococcus faecalis [18]): 8 µg/mL (≈ 27.6 µM)
- MIC (Bacillus subtilis [19]): 8 µg/mL (≈ 27.6 µM)
- zone of inhibition at 300 µg/disc [20]: 17 mm
- MIC (Staphylococcus aureus [21]): 4 µg/mL (≈ 13.8 µM)
- MIC (Enterococcus faecalis [22]): 16 µg/mL (≈ 55.1 µM)
- inhibition of growth at 5 µg/mL (NCI-H292 [23]): 10.3%
- MIC [24]: 4 µg/mL (≈ 13.8 µM)
- zone of inhibition at 300 µg/disc (Micrococcus luteus [25]): 18 mm
- inhibition of growth at 2.5 µg/mL (NCI-H292 [26]): 7.7%
- MIC (Micrococcus luteus [27]): 16 µg/mL (≈ 55.1 µM)
- zone of inhibition at 300 µg/disc (Bacillus subtilis [28]): 20 mm
- zone of inhibition at 300 µg/disc (Pseudomonas aeruginosa): < 7 mm
- zone of inhibition at 300 µg/disc (Candida albicans [29]): 15 mm
- inhibition of growth at 10 µg/mL (HEp-2 [30]): 8.73%
- MIC (Staphylococcus [31]): 4 µg/mL (≈ 13.8 µM)
- MIC (Enterococcus faecalis [32]): 8 µg/mL (≈ 27.6 µM)
